The list is not random: actives were taken first. Their share in the collection is about 3.3%.
SENP8 block-1 = inhibitors of human SENP8 protease; Q96LD8; recombinant SENP8, Nedd8 substrate fluorescence; AID 602440; 360,000 compounds, 0.64% hits; inhibition, % at 20 µM; in the data active = inhibition mostly above about 40%, no sharp cut-off; inactive = mostly below about 27%
Target sequence (Q96LD8 whole entry, looked up): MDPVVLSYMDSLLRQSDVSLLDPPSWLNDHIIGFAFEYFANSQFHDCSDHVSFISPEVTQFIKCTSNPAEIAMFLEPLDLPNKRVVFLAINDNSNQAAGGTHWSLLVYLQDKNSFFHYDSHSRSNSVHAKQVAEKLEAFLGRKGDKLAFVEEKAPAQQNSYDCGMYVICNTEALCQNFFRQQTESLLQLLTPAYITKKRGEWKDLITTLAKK
SENP1 inh = blocks the human SENP1 SUMO protease catalytic domain. 360,000 compounds, 0.21% hits. recombinant SENP1 catalytic domain, CyPet-SUMO1-YPet FRET cleavage. inhibition, % at 10 µM. Q9P0U3;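 active = inhibition at least 30% at 10 µM, raw YFP signal under a set limit, fluorescence ratio 0.5 to 1.5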
Target sequence (Q9P0U3 419-644 limits assumed): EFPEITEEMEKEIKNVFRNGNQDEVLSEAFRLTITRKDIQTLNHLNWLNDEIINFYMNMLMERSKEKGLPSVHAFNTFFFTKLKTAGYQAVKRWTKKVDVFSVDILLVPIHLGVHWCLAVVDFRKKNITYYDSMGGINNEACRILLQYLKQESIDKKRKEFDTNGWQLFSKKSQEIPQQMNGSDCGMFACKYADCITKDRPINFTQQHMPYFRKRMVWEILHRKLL
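Controls: no-enzyme wells low, DMSO-plus-enzyme wells high control. Test system: human recombinant His6-tagged SENP1 catalytic domain enzyme. Reagent: SFCypet-SUMO1-SFYpet FRET protein substrate, 25 nM final. Doses: one dose per compound, 10 µM, 0.5% DMSO. Detection: FRET, CFP and YFP emission. Timing: 50 min reaction at room temperature.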
SENP7 inh = SENP7 protease inhibition; AID 434973; inhibition, % at 5 µM; 330,000 compounds, 1.5% hits; recombinant SENP7, Z-RLRGG-aminoluciferin luminescence, 40 min; Q9BQF6;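 active = inhibition above about 50% at the single test dose, limit read from the data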
SENP6 block = blocks the human protease SENP6; Q9GZR1; Recombinant SENP6 catalytic domain, aminoluciferin luminescence; inhibition, % at 10 µM; 330,000 compounds, 1.8% hits; AID 2599;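 active = inhibition above about 50% at the single tested dose, limit read from the data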
SENP8 block-2 = inhibitors of human SENP8 protease. AID 2540. purified SENP8, Z-RLRGG-aminoluciferin cleavage, luminescence. 330,000 compounds, 1.2% hits. inhibition, % at 10 µM; in the data active = inhibition above about 50%
NRP1-CendR mod = NRP-1/CendR interaction modulation; O14786; FAM-RPARPAR peptide binding to NRP-1, fluorescence polarization; inhibition, % at 25 µM; 360,000 compounds, 0.85% hits; AID 602438;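 active = inhibition or corrected inhibition above about 18%, plus a signal ratio from 0.5 to 1.5, limit read from the data, passing the limit was not always enough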
SENP8 conf-1 = confirmation of human SENP8 protease inhibitors. Recombinant SENP8, Z-RLRGG-aminoluciferin luminescence, 60 min. AID 488912. shares compounds with SENP7 inh. 6,200 compounds, 40% hits. inhibition, % at 12.5 µM;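 active = mean inhibition across replicates above about 50%, limit read from the data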
SENP6 conf = confirmation of human SENP6 protease inhibitors | shares compounds with SENP7 inh | recombinant SENP6, Z-RLRGG-aminoluciferin luminescence | inhibition, % at 12.5 µM | 6,200 compounds, 58% hits
SENP7 conf = human SENP7 inhibition, confirmed; recombinant SENP7, Z-RLRGG-aminoluciferin luminescence, 40 min; inhibition, % at 12.5 µM; 6,200 compounds, 69% hits; shares compounds with SENP7 inh
Casp3 select = selectivity test for SENP inhibitors: human caspase-3 inhibition; shares compounds with SENP7 inh; purified caspase-3, Z-DEVD-aminoluciferin luminescence, 60 min; inhibition, % at 12.5 µM; 6,200 compounds, 60% hits; AID 488918;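 active = mean inhibition above about 50%, limit read from the data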
Target sequence (P42574 28-227 limits assumed): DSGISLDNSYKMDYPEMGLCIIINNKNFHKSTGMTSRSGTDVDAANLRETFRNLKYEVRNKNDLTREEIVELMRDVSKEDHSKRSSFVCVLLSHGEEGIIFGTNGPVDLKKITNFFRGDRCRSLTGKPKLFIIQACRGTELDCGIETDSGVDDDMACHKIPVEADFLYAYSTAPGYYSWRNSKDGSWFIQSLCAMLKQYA
Luc interf = counter-screen for SENP inhibitors: luminescence interference; shares compounds with SENP7 inh; Pre-incubated SENP8/Z-RLRGG-aminoluciferin, luciferase luminescence interference; inhibition, % at 12.5 µM; 6,200 compounds, 39% hits;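 active = mean inhibition above about 50% when retested at one dose, limit read from the data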
SENP8 conf-2 = confirmation of human SENP8 protease inhibitors | shares compounds with SENP8 block-1 | purified SENP8, Nedd8-AMC/pro-Nedd8 cleavage fluorescence, 30 min | inhibition, % at 25 µM | 1,400 compounds, 15% hits | AID 624319; in the data active = inhibition mostly above about 39%, no sharp cut-off; inactive = mostly below about 34%
SENP1 inh conf = SENP1 (human) inhibition, single concentration confirmation | shares compounds with SENP1 inh | recombinant SENP1, CyPet-SUMO1-YPet FRET cleavage | inhibition, % at 10 µM | 520 compounds, 34% hits; in the data active = inhibition mostly above about 35%, no sharp cut-off; inactive = mostly below about 32%
SENP1 kin conf = confirmation of human SENP1 SUMO protease inhibitors, kinetic. shares compounds with SENP1 inh. recombinant SENP1, CyPet-SUMO1-YPet FRET kinetic cleavage. inhibition, % at 10 µM. AID 651690. 520 compounds, 26% hits; in the data active = inhibition mostly above about 32%, no sharp cut-off; inactive = mostly below about 29%
Of the large screens only hits and unclear results are named; the others gave an inactive call (follow-up assays come after a bar, where shown).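 The calls were made as follows, unless noted: active = mean inhibition above about 50% in the one-dose retest (limit read from the data); inactive = the rest.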

CCOC(=O)[C@]12Cc3cc(OC)ccc3[C@H]1N(C(C)C)C(=O)c1cc(OC)ccc12	none (no result: SENP7 inh, SENP6 block, SENP8 block-2)
CCOC(=O)[C@]12Cc3cc(OC)ccc3[C@H]1N(CCC(=O)OC)C(=O)c1cc(OC)ccc12	none (no result: SENP7 inh, SENP6 block, SENP8 block-2)
Nc1ccc2ccc3cccc[n+]3c2c1	none
COc1ccc(N=Nc2c(O)[nH]c(=S)[nH]c2=O)cc1	SENP1 inh 48, SENP7 inh 66, SENP6 block 76, SENP8 block-2 66 | SENP8 conf-1 inactive | SENP6 conf 79 | SENP7 conf 51 | Casp3 select 78 | Luc interf inactive | SENP1 inh conf 43 | SENP1 kin conf inactive
CN1CCN(c2ccc(N)c(N3CCN(C)CC3)c2)CC1	SENP8 block-1 51 | SENP8 conf-2 inactive
COC(=O)C1=C(c2ccc(OC(F)(F)F)cc2)C[C@@H]2CC[C@H]1N2C(=O)N1CCCC1	none
O=C1NC(=O)C(CCc2ccncc2)(Cc2ccc3c(c2)OCO3)C(=O)N1CCc1ccccc1 (stereo not drawn)	SENP8 block-1 29 | SENP8 conf-2 inactive
CN1C2CCC1CC(=NO)C2	SENP8 block-1 48 | SENP8 conf-2 inactive
CCCCn1nnnc1C(CC)N1CCC2(CC1)C(=O)NCN2c1ccccc1 (stereo not drawn)	none (no result: SENP7 inh, SENP6 block, SENP8 block-2)
C=CC12CN(C)C3C4COC(CC41)C1(C(=O)Nc4ccccc41)C32 (stereo not drawn)	SENP8 block-1 41 (no result: SENP7 inh, SENP6 block, SENP8 block-2) | SENP8 conf-2 inactive
CN(C)C(=O)Oc1ccc(OCc2nc3ccccc3[nH]2)cc1	SENP7 inh 95, SENP6 block 91 | SENP8 conf-1 94 | SENP6 conf 94 | SENP7 conf 100 | Casp3 select 96 | Luc interf 93
Cc1cc(C(=O)N=Nc2c(O)n(C)c3ccccc23)c(C)o1	SENP7 inh 90, SENP6 block 91, SENP8 block-2 79 | SENP8 conf-1 54 | SENP6 conf 56 | SENP7 conf inactive | Casp3 select inactive | Luc interf inactive
O=[N+]([O-])c1ccc(C(c2ccc([N+](=O)[O-])cc2)c2ccc([N+](=O)[O-])cc2)cc1	none (no result: SENP7 inh, SENP6 block, SENP8 block-2)
C=C1C(O)[C@@H]2O[C@]3(CC[C@H](/C=C/C(C)[C@@H]4CC(C)=CC5(O[C@H](C[C@@](C)(O)C(=O)O)CCC5O)O4)O3)CC[C@H]2O[C@@H]1C(O)CC(C)[C@H]1OC2(CCCCO2)CCC1C (stereo partly drawn)	none (no result: SENP8 block-1, SENP1 inh, NRP1-CendR mod)
Nc1ccccc1C(=O)OCCOc1ccccc1	SENP7 inh 95, SENP6 block 90, SENP8 block-2 86 | SENP8 conf-1 92 | SENP6 conf 92 | SENP7 conf 99 | Casp3 select 81 | Luc interf 90
COc1ccc(OC)c(N2C(=O)NC(=O)/C(=C\c3ccc([N+](=O)[O-])s3)C2=O)c1	SENP8 block-1 48, SENP6 block 51 | SENP8 conf-1 inactive | SENP6 conf inactive | SENP7 conf inactive | Casp3 select inactive | Luc interf inactive
CC(C)(C)n1cc(C(=O)c2ccc3ccccc3c2O)cn1	SENP7 inh 68, SENP8 block-2 57 | SENP8 conf-1 inactive | SENP6 conf inactive | SENP7 conf inactive | Casp3 select inactive | Luc interf inactive
CCOC(=O)[C@]12Cc3c(cc(OC)c(OC)c3OC)[C@H]1N(C)C(=O)c1ccccc12	none (no result: SENP7 inh, SENP6 block, SENP8 block-2)
COc1ccc(N2CCN(C(CNC(=O)Oc3ccccc3)c3cccnc3)CC2)cc1 (stereo not drawn)	SENP7 inh 71 | SENP8 conf-1 inactive | SENP6 conf inactive | SENP7 conf inactive | Casp3 select inactive | Luc interf inactive
Cc1cccc(C)c1-n1nnnc1C(C1CC1)N1CCC2(CC1)C(=O)NCN2c1ccccc1 (stereo not drawn)	none (no result: SENP7 inh, SENP6 block, SENP8 block-2)
O=[N+]([O-])c1cc(F)c(N2CCCCC2)cc1Br	SENP8 block-1 40 | SENP8 conf-2 inactive
Clc1cccc(N2Cc3cc(-c4ccccc4)ccc3-n3nncc3C2)c1	none (no result: SENP7 inh, SENP6 block, SENP8 block-2)
O=[N+]([O-])c1cc(F)c(N2CCCC2)cc1Br	none
CC(=O)c1ccc2c(c1)OCO2	SENP8 block-1 44 | SENP8 conf-2 inactive
O=C1NC(=O)C(Nc2ccccc2)C(=O)N1	SENP8 block-1 64 (no result: SENP7 inh, SENP6 block, SENP8 block-2) | SENP8 conf-2 46
CCOC(=O)C1(CCc2ccccc2)CCN(Cc2ccc3c(c2)OCCO3)CC1	SENP6 block 70 | SENP8 conf-1 inactive | SENP6 conf inactive | SENP7 conf inactive | Casp3 select inactive | Luc interf inactive
CCOC(=O)[C@]12Cc3c(cc(OC)c(OC)c3OC)[C@H]1N(CCC(=O)OC)C(=O)c1ccccc12	none (no result: SENP7 inh, SENP6 block, SENP8 block-2)
Cn1c(O)c(C=Nc2ccc(Br)cc2)c(=O)n(C)c1=O	SENP6 block 59, SENP8 block-2 50 | SENP8 conf-1 inactive | SENP6 conf inactive | SENP7 conf inactive | Casp3 select inactive | Luc interf inactive
CN1CCN(c2cc(N3CCCC3)c([N+](=O)[O-])cc2F)CC1	SENP8 block-1 45 | SENP8 conf-2 inactive
CC(=O)N1Cc2cnnn2-c2ccccc2C1C#N (stereo not drawn)	none (no result: SENP7 inh, SENP6 block, SENP8 block-2)
O=c1[nH]c(=S)[nH]c(O)c1N=Nc1ccc2c(c1)OCCO2	SENP8 block-1 42, SENP1 inh 36, SENP7 inh 92, SENP6 block 92, SENP8 block-2 87 | SENP8 conf-1 inactive | SENP6 conf inactive | SENP7 conf 55 | Casp3 select 64 | Luc interf inactive | SENP8 conf-2 inactive
O=c1[nH]c(=S)[nH]c(O)c1N=Nc1cc2c(cc1[N+](=O)[O-])OCO2	SENP8 block-1 42 | SENP8 conf-2 inactive
O=C1NC(=O)C(Cc2ccccc2)(Cc2ccccc2)C(=O)N1	none (no result: SENP7 inh, SENP6 block, SENP8 block-2)
O=c1[nH]c2ccccc2n1C1CCN(C(c2cccs2)c2nnnn2-c2ccc3c(c2)OCCO3)CC1 (stereo not drawn)	none (no result: SENP7 inh, SENP6 block, SENP8 block-2)
CCOC(=O)[C@]12Cc3cc(OC)ccc3[C@H]1N(C1CCCCC1)C(=O)c1ccccc12	none (no result: SENP7 inh, SENP6 block, SENP8 block-2)
COC(=O)C1=C(c2ccc(C(C)=O)cc2)C[C@@H]2CC[C@H]1N2C(=O)N1CCOCC1	none
